ChEMBL document CHEMBL3046785, “Antifungal activity of borrelidin produced by a Streptomyces strain isolated from soybean” (J Agric Food Chem, 2012)
Values after ≈ are worked out from the molar mass of the structure shown.

Key:
Phytophthora sojae [1] = experiment: Antifungal activity against Phytophthora sojae race 5 assessed as growth inhibition at 28 degC after 7 days (beneficial crop soybean); type: functional, organism-based; details: race 5, 168 h
Method in brief: (§1)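 Race-specific mycelial growth assay on carrot agar (CA) at 28 °C. Test article was dissolved in methanol, diluted with water and added to CA; a 0.2% methanol plate served as negative control. A 5 mm plug from the colony margin was centred on each plate. Colony diameters were recorded once the control was covered. Inhibition = (1 − D/Dc) × 100. EC50/EC95 came from linear regression. Run in triplicate.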

Phytophthora sojae [2] = experiment: Antifungal activity against Phytophthora sojae race 44 assessed as growth inhibition at 28 degC after 7 days (beneficial crop soybean); type: functional, organism-based; details: race 44, 168 h; method in brief: as §1
Phytophthora sojae [3] = experiment: Antifungal activity against Phytophthora sojae race 1 in germinated soybean seeds assessed as root length at 10 mg/L after 48 hr (untreated control = 4.15 +/- 0.71 cm); type: functional
Phytophthora sojae [4] = experiment: Antifungal activity against Phytophthora sojae race 1 in germinated soybean seeds assessed as disease control efficacy at 1 mg/L after 48 hr relative to control; type: functional
Method in brief: (§2)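 Seeds (Hefeng-25) were surface-sterilised (10% NaOCl, 20 min), rinsed, and germinated at 30 °C until roots exceeded 10 mm, five per dish on wet filter paper. Roots received 2 mL of solution: 1% Tween 80 in water, or 25% WP in water (4/20/40 mg/L = 1/5/10 mg a.i./L). A 7 mm race 1 disk was placed on the roots and removed after 24 h. After 48 h at 28 °C, roots were rated 0–4 and disease index computed. Efficiency is relative to the inoculated Tween control. Three experiments.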

Phytophthora sojae [5] = experiment: Antifungal activity against Phytophthora sojae race 54 assessed as growth inhibition at 28 degC after 7 days (beneficial crop soybean); type: functional, organism-based; details: race 54, 168 h; method in brief: as §1
Phytophthora sojae [6] = experiment: Antifungal activity against Phytophthora sojae race 3 assessed as growth inhibition at 28 degC after 7 days (beneficial crop soybean); type: functional, organism-based; details: race 3, 168 h; method in brief: as §1
Phytophthora sojae [7] = experiment: Antifungal activity against Phytophthora sojae race 9 assessed as growth inhibition at 28 degC after 7 days (beneficial crop soybean); type: functional, organism-based; details: race 9, 168 h; method in brief: as §1
Phytophthora sojae [8] = experiment: Antifungal activity against Phytophthora sojae race 1 in germinated soybean seeds assessed as root length at 1 mg/L after 48 hr (untreated control = 4.15 +/- 0.71 cm); type: functional
Phytophthora sojae [9] = experiment: Antifungal activity against Phytophthora sojae race 1 assessed as growth inhibition at 28 degC after 7 days (beneficial crop soybean); type: functional, organism-based; details: race 1, 168 h; method in brief: as §1
Phytophthora sojae [10] = experiment: Antifungal activity against Phytophthora sojae race 1 in germinated soybean seeds assessed as root length at 5 mg/L after 48 hr (untreated control = 4.15 +/- 0.71 cm); type: functional
Phytophthora sojae [11] = experiment: Antifungal activity against Phytophthora sojae race 1 in germinated soybean seeds assessed as disease control efficacy at 10 mg/L after 48 hr relative to control; type: functional; method in brief: as §2
Phytophthora sojae [12] = experiment: Antifungal activity against Phytophthora sojae race 1 in germinated soybean seeds assessed as disease control efficacy at 5 mg/L after 48 hr relative to control; type: functional; method in brief: as §2
Phytophthora sojae [13] = experiment: Antifungal activity against Phytophthora sojae race 4 assessed as growth inhibition at 28 degC after 7 days (beneficial crop soybean); type: functional, organism-based; details: race 4, 168 h; method in brief: as §1
Phytophthora sojae [14] = experiment: Antifungal activity against Phytophthora sojae race 13 assessed as growth inhibition at 28 degC after 7 days (beneficial crop soybean); type: functional, organism-based; details: race 13, 168 h; method in brief: as §1
Phytophthora sojae [15] = experiment: Antifungal activity against Phytophthora sojae race 1 in germinated soybean seeds assessed as lesion length at 5 mg/L after 48 hr (untreated control = 3.34 +/- 0.64 cm); type: functional
Phytophthora sojae [16] = experiment: Antifungal activity against Phytophthora sojae race 1 in germinated soybean seeds assessed as lesion length at 1 mg/L after 48 hr (untreated control = 3.34 +/- 0.64 cm); type: functional
Glycine max = experiment: Phytotoxicity against germinated Glycine max (soybean) seeds at 10 mg/L; type: organism-based; details: in vivo
Phytophthora sojae [17] = experiment: Antifungal activity against Phytophthora sojae race 1 in germinated soybean seeds assessed as lesion length at 10 mg/L after 48 hr (untreated control = 3.34 +/- 0.64 cm); type: functional
Phytophthora sojae [18] = experiment: Antifungal activity against Phytophthora sojae race 1 in germinated soybean seeds assessed as lesion length at 20 mg/L after 48 hr compound at 25% WP (untreated control = 3.34 +/- 0.64 cm); type: functional
Phytophthora sojae [19] = experiment: Antifungal activity against Phytophthora sojae race 1 in germinated soybean seeds assessed as disease control efficacy at 20 mg/L after 48 hr compound at 25% WP relative to control; type: functional; method in brief: as §2
Phytophthora sojae [20] = experiment: Antifungal activity against Phytophthora sojae race 1 in germinated soybean seeds assessed as disease control efficacy at 40 mg/L after 48 hr compound at 25% WP relative to control; type: functional; method in brief: as §2
Phytophthora sojae [21] = experiment: Antifungal activity against Phytophthora sojae race 1 in germinated soybean seeds assessed as root length at 4 mg/L after 48 hr compound at 25% WP (untreated control = 4.15 +/- 0.71 cm); type: functional
Phytophthora sojae [22] = experiment: Antifungal activity against Phytophthora sojae race 1 in germinated soybean seeds assessed as disease control efficacy at 4 mg/L after 48 hr compound at 25% WP relative to control; type: functional; method in brief: as §2
Phytophthora sojae [23] = experiment: Antifungal activity against Phytophthora sojae race 1 in germinated soybean seeds assessed as lesion length at 40 mg/L after 48 hr compound at 25% WP (untreated control = 3.34 +/- 0.64 cm); type: functional
Phytophthora sojae [24] = experiment: Antifungal activity against Phytophthora sojae race 1 in germinated soybean seeds assessed as root length at 40 mg/L after 48 hr compound at 25% WP (untreated control = 4.15 +/- 0.71 cm); type: functional
Phytophthora sojae [25] = experiment: Antifungal activity against Phytophthora sojae race 1 in germinated soybean seeds assessed as root length at 20 mg/L after 48 hr compound at 25% WP (untreated control = 4.15 +/- 0.71 cm); type: functional
Phytophthora sojae [26] = experiment: Antifungal activity against Phytophthora sojae race 1 in germinated soybean seeds assessed as lesion length at 4 mg/L after 48 hr compound at 25% WP (untreated control = 3.34 +/- 0.64 cm); type: functional

Row | SMILES | EC50 (Phytophthora sojae [1]) | EC95 (Phytophthora sojae [1]) | EC50 (Phytophthora sojae [2]) | EC95 (Phytophthora sojae [2]) | EC50 (Phytophthora sojae [5]) | EC95 (Phytophthora sojae [5]) | EC50 (Phytophthora sojae [6]) | EC95 (Phytophthora sojae [6]) | EC50 (Phytophthora sojae [7]) | EC95 (Phytophthora sojae [7]) | EC50 (Phytophthora sojae [9]) | EC95 (Phytophthora sojae [9]) | EC50 (Phytophthora sojae [13]) | EC95 (Phytophthora sojae [13]) | EC50 (Phytophthora sojae [14]) | EC95 (Phytophthora sojae [14]) | further results
1 | C[C@@H]1C[C@H](C)C[C@H](C)[C@@H](O)CC(=O)O[C@H]([C@@H]2CCC[C@H]2C(=O)O)C/C=C/C=C(/C#N)[C@H](O)[C@@H](C)C1 [BORRELIDIN] | 0.0052 µg/mL (≈ 0.0106 µM) | 0.02 µg/mL (≈ 0.0408 µM) | 0.0047 µg/mL (≈ 0.0096 µM) | 0.018 µg/mL (≈ 0.0368 µM) | 0.0057 µg/mL (≈ 0.0116 µM) | 0.021 µg/mL (≈ 0.0429 µM) | 0.0051 µg/mL (≈ 0.0104 µM) | 0.021 µg/mL (≈ 0.0429 µM) | 0.0053 µg/mL (≈ 0.0108 µM) | 0.02 µg/mL (≈ 0.0408 µM) | 0.0056 µg/mL (≈ 0.0114 µM) | 0.026 µg/mL (≈ 0.0531 µM) | 0.0038 µg/mL (≈ 0.00776 µM) | 0.017 µg/mL (≈ 0.0347 µM) | 0.0057 µg/mL (≈ 0.0116 µM) | 0.021 µg/mL (≈ 0.0429 µM) | Activity (Phytophthora sojae [3]): 6.81 cm; Efficacy (Phytophthora sojae [4]): 56.25%; Activity (Phytophthora sojae [8]): 6.24 cm; Activity (Phytophthora sojae [10]): 6.53 cm; Efficacy (Phytophthora sojae [11]): 94.72%; Efficacy (Phytophthora sojae [12]): 80.76%; Activity (Phytophthora sojae [15]): 0.73 cm; Activity (Phytophthora sojae [16]): 1.91 cm; Activity (Glycine max): Non-toxic; Activity (Phytophthora sojae [17]): 0.25 cm
2 | COCC(=O)N(c1c(C)cccc1C)C(C)C(=O)OC (stereo unspecified) [METALAXYL] | 0.3 µg/mL (≈ 1.07 µM) | 11.6 µg/mL (≈ 41.5 µM) | 0.28 µg/mL (≈ 1 µM) | 12.2 µg/mL (≈ 43.9 µM) | 0.3 µg/mL (≈ 1.07 µM) | 13.3 µg/mL (≈ 47.5 µM) | 0.17 µg/mL (≈ 0.609 µM) | 4.63 µg/mL (≈ 16.6 µM) | 0.34 µg/mL (≈ 1.22 µM) | 11.8 µg/mL (≈ 42.3 µM) | 0.35 µg/mL (≈ 1.25 µM) | 6.82 µg/mL (≈ 24.4 µM) | 0.18 µg/mL (≈ 0.644 µM) | 8.03 µg/mL (≈ 28.7 µM) | 0.32 µg/mL (≈ 1.15 µM) | 7.55 µg/mL (≈ 27 µM) | Activity (Phytophthora sojae [18]): 1.34 cm; Efficacy (Phytophthora sojae [19]): 71.97%; Efficacy (Phytophthora sojae [20]): 87.7%; Activity (Phytophthora sojae [21]): 6.21 cm; Efficacy (Phytophthora sojae [22]): 45.52%; Activity (Phytophthora sojae [23]): 0.62 cm; Activity (Phytophthora sojae [24]): 6.73 cm; Activity (Phytophthora sojae [25]): 6.48 cm; Activity (Phytophthora sojae [26]): 2.57 cm
